Results: ChEMBL document CHEMBL1145104, “Discovery of a long-chain carbamoyl aminocarnitine derivative, a reversible carnitine palmitoyltransferase inhibitor with antiketotic and antidiabetic activity” (J Med Chem, 2003)

Key:
[1] = target: T1, Carnitine O-palmitoyltransferase 1, liver isoform (Rattus norvegicus, UniProt P32198); test: Inhibition of [14C]palmitoyl-CoA and carnitine binding to carnitine palmitoyltransferase I from rat liver mitochondria
T1 sequence (P32198 whole entry): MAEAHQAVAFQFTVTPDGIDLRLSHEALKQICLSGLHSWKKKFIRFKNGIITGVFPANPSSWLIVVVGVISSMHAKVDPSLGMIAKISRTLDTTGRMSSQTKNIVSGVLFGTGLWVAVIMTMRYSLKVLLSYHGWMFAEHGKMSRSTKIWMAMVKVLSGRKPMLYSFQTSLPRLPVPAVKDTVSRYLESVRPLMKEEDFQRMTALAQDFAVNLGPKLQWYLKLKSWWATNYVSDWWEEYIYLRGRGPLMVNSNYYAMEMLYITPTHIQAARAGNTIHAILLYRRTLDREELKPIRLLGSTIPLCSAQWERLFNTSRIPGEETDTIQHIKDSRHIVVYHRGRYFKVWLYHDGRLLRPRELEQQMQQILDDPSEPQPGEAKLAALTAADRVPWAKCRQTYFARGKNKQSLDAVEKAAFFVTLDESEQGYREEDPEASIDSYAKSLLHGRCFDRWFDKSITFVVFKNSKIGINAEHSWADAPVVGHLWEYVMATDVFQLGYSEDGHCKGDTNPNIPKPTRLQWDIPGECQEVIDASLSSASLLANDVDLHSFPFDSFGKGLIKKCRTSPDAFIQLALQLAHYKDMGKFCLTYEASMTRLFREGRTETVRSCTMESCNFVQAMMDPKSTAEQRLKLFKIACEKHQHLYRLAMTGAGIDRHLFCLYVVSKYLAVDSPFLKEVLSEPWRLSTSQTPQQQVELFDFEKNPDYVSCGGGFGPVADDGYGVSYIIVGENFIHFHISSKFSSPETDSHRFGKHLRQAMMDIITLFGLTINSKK
Summary of the method: (§1)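 Intact mitochondria freshly isolated from the livers of fed male Sprague-Dawley rats, suspended in buffer with 225 mM sucrose. Assay medium at pH 7.5 with [14C]palmitoyl-CoA and L-carnitine, and inhibitor at 0–3 mM. Run 1 min at 37 °C; radiolabelled palmitoylcarnitine formation was measured. IC50 was taken from the inhibition curve; mean of two determinations in triplicate.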

[2] = target: T2, Carnitine O-palmitoyltransferase 1, muscle isoform (Rattus norvegicus, UniProt Q63704); test: In vitro inhibition of [14C]palmitoyl-CoA and carnitine binding to carnitine palmitoyltransferase I of rat heart mitochondria
T2 sequence (Q63704 whole entry): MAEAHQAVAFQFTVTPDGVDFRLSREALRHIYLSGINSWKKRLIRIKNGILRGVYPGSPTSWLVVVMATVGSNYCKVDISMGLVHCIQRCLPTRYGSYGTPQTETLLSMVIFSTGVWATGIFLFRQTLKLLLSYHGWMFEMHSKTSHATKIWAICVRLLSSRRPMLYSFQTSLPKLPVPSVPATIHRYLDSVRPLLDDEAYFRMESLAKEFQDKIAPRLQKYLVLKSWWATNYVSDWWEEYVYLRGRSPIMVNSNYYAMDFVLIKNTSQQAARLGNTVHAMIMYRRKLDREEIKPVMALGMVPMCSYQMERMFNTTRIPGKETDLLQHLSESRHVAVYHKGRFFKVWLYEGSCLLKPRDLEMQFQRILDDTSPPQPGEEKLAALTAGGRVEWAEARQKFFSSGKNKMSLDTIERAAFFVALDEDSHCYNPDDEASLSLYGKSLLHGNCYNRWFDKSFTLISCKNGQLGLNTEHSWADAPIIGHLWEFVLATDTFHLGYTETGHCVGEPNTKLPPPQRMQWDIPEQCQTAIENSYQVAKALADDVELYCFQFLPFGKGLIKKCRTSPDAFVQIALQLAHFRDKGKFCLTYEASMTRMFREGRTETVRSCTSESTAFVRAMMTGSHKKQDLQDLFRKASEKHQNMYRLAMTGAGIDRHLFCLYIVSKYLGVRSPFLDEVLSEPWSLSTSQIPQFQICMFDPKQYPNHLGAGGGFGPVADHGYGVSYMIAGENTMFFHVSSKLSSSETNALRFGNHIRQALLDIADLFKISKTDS
Summary of the method: as §1, with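 “hearts” for “livers”, “75” for “225”, “[14C]palmitoyl incorporated into carnitine” for “radiolabelled palmitoylcarnitine formation”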

[3] = system: Mus musculus; test: Percent decrease in the serum glucose level of mice treated with 50 mg/kg of compound orally for 45 days; assay type: functional; conditions: route oral
Summary of the method: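 Oral dosing of male C57BL/KsJ-db/db mice (8 weeks old, n=8) at 50 mg/kg or an equimolar dose, twice daily for 45 days; vehicle was 0.5% carboxymethylcellulose. Serum was collected 9 h after the last dose, after a 9 h fast. Glucose was measured with an autoanalyzer kit; percent reduction was calculated against untreated db/db controls; Student's t test.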

[4] = species on record: Rattus norvegicus; test: Effective dose of compound that reduces serum beta-hydroxybutyrate levels in rats
[5] = species on record: Rattus norvegicus; test: Percent decrease of oleoylcarnitine levels in isolated rat hepatocytes at 3 mM compound concentration; No variation
[6] = system: Mus musculus; test: Percent decrease in the liver glycogen level of mice treated with 50 mg/kg of compound orally for 45 days; assay type: functional; conditions: route oral
Summary of the method: (§2)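 Male C57BL/KsJ-db/db mice, 8 weeks old, n=8 per group. Dosed orally at 50 mg/kg or an equimolar dose, twice daily for 45 days; controls got 0.5% carboxymethylcellulose vehicle at 10 mL/kg. Sampled 9 h after the last dose, after a 9 h fast. Percent change was calculated against untreated db/db controls.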

[7] = target: T1, Carnitine O-palmitoyltransferase 1, liver isoform; test: Inhibition of rat liver carnitine palmitoyltransferase I; conditions: read-out: Ki app; summary of the method: as §1
[8] = system: Mus musculus; test: Percent decrease in the serum fructosamine level of mice treated with 50 mg/kg of compound orally for 45 days; assay type: functional; conditions: route oral; summary of the method: as §2
[9] = system: Mus musculus; test: Percent increase in the liver triglycerides content of mice treated with 50 mg/kg of compound orally for 45 days; conditions: route oral
[10] = system: Mus musculus; test: Percent increase of free fatty acids level in serum of mice treated with 50 mg/kg of compound orally for 45 days; conditions: route oral
[11] = system: Mus musculus; test: Level of fructosamine in […] mice serum after treating with 50 mg/kg of compound orally for 45 days (originally-4.80+/-0.17 mmol/L); assay type: functional; conditions: route oral
[12] = system: Mus musculus; test: Level of glucose in […] mice serum after treating with 50 mg/kg of compound orally for 45 days (originally-673.9+/-44.09 mg/dL); assay type: functional; conditions: route oral

Row | SMILES | IC50 [1] [µM] | IC50 [2] [µM] | other results
1 | CCCCCCCCOC(=O)N[C@@H](CC(=O)[O-])C[N+](C)(C)C | 9.5 | 80.1 | 
2 | CCCCCCCCCCCCS(=O)(=O)N[C@H](CC(=O)[O-])C[N+](C)(C)C | 6 | > 10 | 
3 | CCCCCCCCCNC(=O)N[C@H](CC(=O)[O-])C[N+](C)(C)C | > 300 | > 300 | 
4 | CCCCCCCCCCCCS(=O)(=O)N[C@@H](CC(=O)[O-])C[N+](C)(C)C | 0.7 | 3.4 | 
5 | CCCCCCCCCCCCCCNC(=O)N[C@H](CC(=O)[O-])C[N+](C)(C)C [TEGLICAR] | 58.8 | 167 | 
6 | CCCCCCCCCCCNC(=O)N[C@@H](CC(=O)[O-])C[N+](C)(C)C |  | 118 | 
7 | CCCCCCCCCCCCNC(=O)N[C@@H](CC(=O)[O-])C[N+](C)(C)C | 1.8 | > 120 | 
8 | CCCCCCCNC(=O)N[C@@H](CC(=O)[O-])C[N+](C)(C)C | 43.6 | > 300 | 
9 | CCCCCCCCCNC(=O)N[C@@H](CC(=O)[O-])C[N+](C)(C)C | 31.3 | 46.2 | 
10 | CCCCCCCCOC(=O)N[C@H](CC(=O)[O-])C[N+](C)(C)C | > 300 | > 300 | 
11 | CCCCCCCCCCCCCCNC(=O)N[C@@H](CC(=O)[O-])C[N+](C)(C)C | 1.1 | 43.4 | Decrease [3]: -25%; ED50 [4]: 14.5 mg/kg; Decrease [5]: No variation; Decrease [6]: -25%; Ki [7]: 0.36 µM; Decrease [8]: -30%; Increase [9]: 38%; Increase [10]: 20%; Level in serum [11]: 3.37 mM l-1; Level in serum [12]: 202.6 mg/dL
